The source of these data is ChEMBL document CHEMBL5678802, “Small-molecule p21-activated kinase inhibitor PF-3758309 is a potent inhibitor of oncogenic signaling and tumor growth” (Proc Natl Acad Sci U S A, 2010).

In general, IC50 refers to the concentration that gives 50% inhibition. The inhibition is the percentage by which the read-out fell short of the control. As a reminder, the Ki is the dissociation constant of the complex between target and ligand, obtained from inhibition or displacement.

Data set [1] concerns HuP-T3. The experiment in a line: Antiproliferative activity against human HuP-T3 cells assessed as inhibition of cell proliferation incubated for 3 days by CellTiter-Glo Luminescent Cell Viability Assay. It is filed as functional, cell-based. The settings on record: HuP-T3, 72 h. A digest of the protocol:
(§1)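 Cancer cell lines seeded in 384-well plates on day 1; compound added on day 2 and left for 3 days. On day 5 all medium was aspirated, and viable cells were quantified by CellTiter-Glo luminescence, which measures cellular ATP. Dose-dependent effects on proliferation were determined.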
A general note: In ATP-based viability assays light output follows the ATP content of the culture.

Data set [2] concerns the target Protein kinase C theta type (Homo sapiens, UniProt Q04759). The experiment in a line: Inhibition of human PKCtheta in presence of ATP relative to control. The settings on record: concentration not given here.
The target in data set [3] is Ribosomal protein S6 kinase alpha-3 (Homo sapiens, UniProt P51812). Kind of data set: Inhibition of human RSK2 assessed as inhibition constant in presence of ATP.
Data set [4] relates to HCT-116. Kind of data set: Antitumor activity against human HCT-116 cells xenografted in nude mouse assessed as reduction in AKT1 phosphorylation at S473 residue at 15 to 150 mg/kg/day administered via pump for 18 hrs by Reverse-Phase protein array analysis. Format: functional, organism-based. The settings on record: dose 15-150 mg/kg/day. In general terms: In xenograft studies the graft and the host belong to different species.

For data set [5], the target named is T1, Serine/threonine-protein kinase D1 (Homo sapiens, UniProt Q15139).
T1 sequence (Q15139 whole entry): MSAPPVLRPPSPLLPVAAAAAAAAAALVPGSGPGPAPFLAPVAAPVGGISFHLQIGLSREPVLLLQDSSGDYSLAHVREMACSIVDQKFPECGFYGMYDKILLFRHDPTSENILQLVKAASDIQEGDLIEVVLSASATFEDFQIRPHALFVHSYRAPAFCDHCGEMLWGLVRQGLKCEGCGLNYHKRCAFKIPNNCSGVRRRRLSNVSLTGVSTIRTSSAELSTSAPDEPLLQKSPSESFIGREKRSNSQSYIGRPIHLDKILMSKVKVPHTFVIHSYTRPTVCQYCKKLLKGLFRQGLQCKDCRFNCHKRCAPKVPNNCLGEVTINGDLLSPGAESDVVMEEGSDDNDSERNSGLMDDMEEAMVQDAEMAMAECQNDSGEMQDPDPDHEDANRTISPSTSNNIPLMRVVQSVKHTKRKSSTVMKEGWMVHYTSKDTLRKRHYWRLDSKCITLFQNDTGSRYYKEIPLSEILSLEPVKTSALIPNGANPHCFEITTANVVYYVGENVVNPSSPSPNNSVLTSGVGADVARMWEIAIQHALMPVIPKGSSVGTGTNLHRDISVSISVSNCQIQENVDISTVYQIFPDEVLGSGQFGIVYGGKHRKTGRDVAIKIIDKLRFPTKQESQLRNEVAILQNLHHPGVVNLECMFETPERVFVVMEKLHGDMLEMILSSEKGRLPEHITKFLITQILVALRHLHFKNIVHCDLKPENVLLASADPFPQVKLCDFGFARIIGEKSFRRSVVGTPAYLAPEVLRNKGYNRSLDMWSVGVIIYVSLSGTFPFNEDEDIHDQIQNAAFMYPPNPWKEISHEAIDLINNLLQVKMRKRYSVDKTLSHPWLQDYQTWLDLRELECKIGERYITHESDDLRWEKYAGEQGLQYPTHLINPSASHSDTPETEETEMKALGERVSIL
Kind of data set: Inhibition of human PKCmu in presence of ATP.

In data set [6] the test system is NCI-H520. Kind of data set: Inhibition of anchorage independent cell growth in human NCI-H520 cells incubated for 6 days by Alamar blue reagent based fluorescence plate reader analysis. It is filed as functional. As to conditions: NCI-H520, 144 h. (Alamar Blue is a resazurin reagent that responds to reducing activity.)
Data set [7] concerns ASPC1. The experiment in a line: Antiproliferative activity against human ASPC1 cells assessed as inhibition of cell proliferation incubated for 3 days by CellTiter-Glo Luminescent Cell Viability Assay. Format: functional, cell-based. The settings on record: ASPC1, 72 h. An outline of the steps:
as §1

In data set [8] the test system is HCT-116. The experiment in a line: Antitumor activity against human HCT-116 cells xenografted in nude mouse assessed as reduction in Elk phosphorylation at S383 residue at 15 to 150 mg/kg/day administered via pump for 18 hrs by Reverse-Phase protein array analysis. It is filed as functional, organism-based. The settings on record: dose 15-150 mg/kg/day.
The target in data set [9] is Serine/threonine-protein kinase Chk2 (Homo sapiens, UniProt O96017). The experiment in a line: Inhibition of human CHK2 in presence of ATP.
For data set [10], the system named is LS-123. The experiment in a line: Antiproliferative activity against human LS-123 cells assessed as inhibition of cell proliferation incubated for 3 days by CellTiter-Glo Luminescent Cell Viability Assay. It is filed as functional, cell-based. As to conditions: LS-123, 72 h. An outline of the steps:
as §1

The test system of data set [11] is COLO 320DM. Kind of data set: Antiproliferative activity against human COLO 320DM cells assessed as inhibition of cell proliferation incubated for 3 days by CellTiter-Glo Luminescent Cell Viability Assay. Format: functional, cell-based. As to conditions: 72 h. A digest of the protocol: as §1
The test system of data set [12] is HCT-116. Kind of data set: Induction of apoptosis in human HCT-116 cells at 100 nM measured after 48 hrs by fluorescence activated cell sorter analysis. Format: functional, cell-based.
Data set [13] has as its system HCT-15. Kind of data set: Antiproliferative activity against human HCT-15 cells assessed as inhibition of cell proliferation incubated for 3 days by CellTiter-Glo Luminescent Cell Viability Assay. The settings on record: HCT-15, 72 h. It is filed as functional, cell-based. A digest of the protocol: as §1
Data set [14] has as its system NCI-H441. Kind of data set: Antiproliferative activity against human NCI-H441 cells assessed as inhibition of cell proliferation incubated for 3 days by CellTiter-Glo Luminescent Cell Viability Assay. It is filed as functional, cell-based. As to conditions: NCI-H441, 72 h. An outline of the steps: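 Cells of each line were plated in 384-well plates on day 1 and exposed to compound from day 2 for 3 days. On day 5 all medium was aspirated. Viable cell number was read by CellTiter-Glo luminescence, which quantifies cellular ATP.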

Data set [15] has as its system HCT-116. The experiment in a line: Induction of cell cycle arrest in human HCT-116 cells assessed as accumulation of cells at G2/M phase at 100 nM measured after 48 hrs by fluorescence activated cell sorter analysis (reference value: 19.78%). Format: functional.
Data set [16] concerns NCI-H1975. Kind of data set: Antiproliferative activity against human NCI-H1975 cells assessed as inhibition of cell proliferation incubated for 3 days by CellTiter-Glo Luminescent Cell Viability Assay. It is filed as functional, cell-based. The settings on record: NCI-H1975, 72 h. An outline of the steps: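 Cancer cell lines seeded in 384-well plates on day 1; compound added on day 2 and incubated 3 days. On day 5 media aspirated and viable cells quantified by ATP content using CellTiter-Glo luminescence; dose-dependent proliferation effects determined.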

A short description of data set [17]: Drug concentration in nude mouse plasma xenografted with human HCT-116 cells at 0.36 mg/kg administered via pump for 9 days by LC-MS/MS analysis. It is filed as ADME, organism-based. The settings on record: time 9 day.
The test system of data set [18] is HCT-116. Kind of data set: Antitumor activity against human HCT-116 cells xenografted in nude mouse assessed as increase in caspase 3 activation at 15 to 25 mg/kg, po administered twice daily for 6 days by immunohistochemical analysis. It is filed as functional, organism-based. As to conditions: dose 15-25 mg/kg, time 6.0 day. A digest of the protocol:
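HCT116 cells (2 × 10^6 in 0.15 mL 1:1 Matrigel:PBS) were implanted s.c. in nude mice. At 300–350 mm3, mice were randomized into groups of five and dosed orally twice daily with vehicle, 15 or 25 mg/kg. Tumors were harvested on days 2, 3 and 6, paraformaldehyde-fixed and IHC-stained for caspase 3 (1:200). Three serial sections were scored 0–4 (0 = <2% to 4 = >7% positive cells).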

The target in data set [19] is Serine/threonine-protein kinase N1 (Homo sapiens) (UniProt Q16512). Kind of data set: Inhibition of human PRK1 in presence of ATP relative to control. The settings on record: concentration not given here.
Data set [20] has as its target Protein kinase C gamma type (Homo sapiens, UniProt P05129). The experiment in a line: Inhibition of human PKCgamma in presence of ATP by cellular assay.

Each structure is given as a SMILES string. Activity calls are given as the source filed them. The calls are words filed in the database; no cut-off is given here.

Serine/threonine-protein kinase N1 (Homo sapiens), sequence (Q16512 2-942 limits assumed): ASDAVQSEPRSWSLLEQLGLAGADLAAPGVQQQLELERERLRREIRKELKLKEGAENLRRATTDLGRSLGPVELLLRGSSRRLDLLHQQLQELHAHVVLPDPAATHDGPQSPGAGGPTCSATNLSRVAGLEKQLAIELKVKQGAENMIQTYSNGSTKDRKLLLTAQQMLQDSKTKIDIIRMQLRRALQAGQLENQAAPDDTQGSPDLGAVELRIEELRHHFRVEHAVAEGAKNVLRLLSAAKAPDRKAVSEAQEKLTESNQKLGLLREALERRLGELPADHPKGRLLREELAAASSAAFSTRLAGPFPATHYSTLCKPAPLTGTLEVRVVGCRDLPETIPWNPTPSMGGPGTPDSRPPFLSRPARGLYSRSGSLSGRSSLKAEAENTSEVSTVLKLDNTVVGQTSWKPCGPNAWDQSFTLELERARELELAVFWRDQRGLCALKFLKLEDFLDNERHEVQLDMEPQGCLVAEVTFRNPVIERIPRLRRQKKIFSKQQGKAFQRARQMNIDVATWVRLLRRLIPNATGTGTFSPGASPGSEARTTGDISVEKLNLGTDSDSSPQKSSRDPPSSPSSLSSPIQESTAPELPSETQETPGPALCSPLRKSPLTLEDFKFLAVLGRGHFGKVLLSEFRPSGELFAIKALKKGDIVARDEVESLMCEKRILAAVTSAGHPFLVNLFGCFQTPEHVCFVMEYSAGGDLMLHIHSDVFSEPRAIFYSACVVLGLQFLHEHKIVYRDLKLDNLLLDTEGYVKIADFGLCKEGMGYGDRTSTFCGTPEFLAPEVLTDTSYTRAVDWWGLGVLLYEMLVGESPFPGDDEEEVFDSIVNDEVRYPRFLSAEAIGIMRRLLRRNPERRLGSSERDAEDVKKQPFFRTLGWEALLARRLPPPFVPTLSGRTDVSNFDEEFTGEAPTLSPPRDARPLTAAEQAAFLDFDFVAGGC
Ribosomal protein S6 kinase alpha-3, sequence (P51812 whole entry): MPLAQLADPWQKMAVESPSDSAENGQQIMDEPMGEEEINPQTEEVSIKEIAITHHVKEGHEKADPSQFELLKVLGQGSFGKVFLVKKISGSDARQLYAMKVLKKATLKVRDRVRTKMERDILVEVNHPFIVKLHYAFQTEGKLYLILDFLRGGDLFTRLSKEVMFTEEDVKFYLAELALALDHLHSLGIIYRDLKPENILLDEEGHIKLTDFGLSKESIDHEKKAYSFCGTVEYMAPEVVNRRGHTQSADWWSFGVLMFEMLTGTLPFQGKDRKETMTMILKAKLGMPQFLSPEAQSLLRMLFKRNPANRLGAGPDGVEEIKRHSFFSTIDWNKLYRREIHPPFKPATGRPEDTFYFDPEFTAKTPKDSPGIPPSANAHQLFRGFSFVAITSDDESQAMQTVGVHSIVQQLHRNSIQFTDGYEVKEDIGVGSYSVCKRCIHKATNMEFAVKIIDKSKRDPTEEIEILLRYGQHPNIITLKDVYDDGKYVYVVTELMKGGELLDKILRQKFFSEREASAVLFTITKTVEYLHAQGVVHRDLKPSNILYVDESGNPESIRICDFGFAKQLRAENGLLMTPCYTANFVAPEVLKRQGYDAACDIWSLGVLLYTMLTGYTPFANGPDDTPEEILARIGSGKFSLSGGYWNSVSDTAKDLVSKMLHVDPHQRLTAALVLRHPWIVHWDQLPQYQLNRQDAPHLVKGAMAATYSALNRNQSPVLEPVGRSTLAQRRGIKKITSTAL
Protein kinase C theta type, sequence (Q04759 whole entry, looked up): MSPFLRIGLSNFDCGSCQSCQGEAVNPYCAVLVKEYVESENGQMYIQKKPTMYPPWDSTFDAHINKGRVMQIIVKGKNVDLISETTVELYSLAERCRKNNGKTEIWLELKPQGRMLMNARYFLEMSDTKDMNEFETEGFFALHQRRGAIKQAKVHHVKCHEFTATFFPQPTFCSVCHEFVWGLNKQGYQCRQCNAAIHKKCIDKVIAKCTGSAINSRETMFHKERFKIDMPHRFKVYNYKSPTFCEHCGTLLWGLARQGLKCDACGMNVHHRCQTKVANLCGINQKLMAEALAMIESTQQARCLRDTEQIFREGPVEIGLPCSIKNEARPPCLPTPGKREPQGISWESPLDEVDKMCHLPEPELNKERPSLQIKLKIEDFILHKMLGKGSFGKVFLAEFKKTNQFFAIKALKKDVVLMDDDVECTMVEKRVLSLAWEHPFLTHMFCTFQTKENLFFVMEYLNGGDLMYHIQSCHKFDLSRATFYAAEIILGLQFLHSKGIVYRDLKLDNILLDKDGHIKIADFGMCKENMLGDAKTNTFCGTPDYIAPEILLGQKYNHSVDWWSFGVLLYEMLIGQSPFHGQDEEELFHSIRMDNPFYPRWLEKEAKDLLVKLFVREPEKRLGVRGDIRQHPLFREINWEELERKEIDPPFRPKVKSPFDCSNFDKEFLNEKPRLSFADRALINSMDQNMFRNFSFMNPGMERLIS
Serine/threonine-protein kinase Chk2, sequence (O96017 whole entry): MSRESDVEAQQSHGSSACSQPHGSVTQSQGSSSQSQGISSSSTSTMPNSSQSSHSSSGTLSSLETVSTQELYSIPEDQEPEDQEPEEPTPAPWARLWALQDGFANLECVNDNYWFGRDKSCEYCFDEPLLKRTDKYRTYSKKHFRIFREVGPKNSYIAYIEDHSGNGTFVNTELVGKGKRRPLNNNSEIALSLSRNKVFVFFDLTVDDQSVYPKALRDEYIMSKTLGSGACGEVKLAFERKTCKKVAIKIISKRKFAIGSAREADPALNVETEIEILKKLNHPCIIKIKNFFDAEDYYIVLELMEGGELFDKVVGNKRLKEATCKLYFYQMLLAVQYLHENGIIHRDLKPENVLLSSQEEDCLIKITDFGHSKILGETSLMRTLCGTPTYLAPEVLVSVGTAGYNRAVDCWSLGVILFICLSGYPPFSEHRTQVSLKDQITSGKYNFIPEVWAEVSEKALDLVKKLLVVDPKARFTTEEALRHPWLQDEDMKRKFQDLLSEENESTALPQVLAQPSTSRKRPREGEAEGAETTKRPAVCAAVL

For the molecule `Cc1nc(Nc2n[nH]c3c2CN(C(=O)N[C@H](CN(C)C)c2ccccc2)C3(C)C)c2sccc2n1` [PF-03758309], the IC50 in data set [1] amounted to 0.28 µM; in data set [5], 0.021 µM; in data set [6], 0.00113 µM; in data set [7], 1.8 µM; in [9] it was 0.013 µM; in [10] it was 10 µM. The IC50 in [11] is 0.205 µM; in [13], 10 µM; in [14], 0.0092 µM; in data set [16] it was 0.017 µM; in data set [20], 4.74 µM. Further, the inhibition in data set [2] was determined as 98%; in data set [19] it was 86%. Also, the Ki in data set [3] was determined as 0.005 µM. Also, the result in [4], in [8], in [12] and in data set [18] was Active. Moreover, in [15], the Activity stood at 23.08%. The molecule further displayed a concentration at 216 h in [17] of 1.7 ng/mL.
